The source made the active and inactive calls. The calls are words filed in the database; no cut-off is given here.
Legend:
[1] = target: Heat shock protein HSP 90-beta (Homo sapiens, UniProt P08238)
[2] = target: Endoplasmin (Canis lupus familiaris, UniProt P41148); assay: Displacement of Cy3B-GM from recombinant Grp94 (unknown origin) after 24 hrs by fluorescence polarization assay
[3] = target: T1, Heat shock protein 75 kDa, mitochondrial (Homo sapiens, UniProt Q12931); assay: Displacement of PU-FITC3 from recombinant TRAP-1 (unknown origin) after 24 hrs by fluorescence polarization assay
T1 sequence (Q12931 whole entry): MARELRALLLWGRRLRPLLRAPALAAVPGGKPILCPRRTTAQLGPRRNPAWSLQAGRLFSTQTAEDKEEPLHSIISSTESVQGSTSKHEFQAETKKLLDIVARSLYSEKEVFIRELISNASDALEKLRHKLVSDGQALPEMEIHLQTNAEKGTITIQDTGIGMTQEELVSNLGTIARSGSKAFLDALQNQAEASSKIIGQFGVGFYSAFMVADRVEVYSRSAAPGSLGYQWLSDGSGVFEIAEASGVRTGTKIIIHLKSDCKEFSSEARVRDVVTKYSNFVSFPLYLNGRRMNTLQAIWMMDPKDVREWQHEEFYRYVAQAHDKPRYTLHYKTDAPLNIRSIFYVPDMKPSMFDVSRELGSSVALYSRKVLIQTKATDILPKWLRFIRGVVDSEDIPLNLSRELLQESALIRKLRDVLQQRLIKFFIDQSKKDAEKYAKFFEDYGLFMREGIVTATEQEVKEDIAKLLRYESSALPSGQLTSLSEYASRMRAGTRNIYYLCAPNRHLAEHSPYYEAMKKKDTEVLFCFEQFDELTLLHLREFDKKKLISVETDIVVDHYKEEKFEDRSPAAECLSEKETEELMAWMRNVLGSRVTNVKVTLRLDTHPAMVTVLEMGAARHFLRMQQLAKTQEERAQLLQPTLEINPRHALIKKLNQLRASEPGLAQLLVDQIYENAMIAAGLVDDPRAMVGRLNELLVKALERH

[4] = target: Heat shock protein HSP 90-alpha (Homo sapiens, UniProt P07900); assay: Displacement of Cy3B-GM from recombinant Hsp90alpha (unknown origin) after 24 hrs by fluorescence polarization assay
[5] = target: Heat shock protein HSP90 (Homo sapiens) (UniProt P07900+P08238); assay: Inhibition of HSP90 in human SKBR3 cells assessed as induction of HSP70 activity at 100 uM after 24 hrs by Western blot analysis; type: cell-based; conditions: SK-BR-3
How it was run: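 SKBr3 cells (McCoy's 5A, 10% FBS, 1% Pen/Strep, 37 °C, CO2) treated 24 h with DMSO vehicle or compound. Cells lysed in RIPA with protease inhibitors; protein measured by BCA. Lysate (5−50 μg) run on SDS−PAGE, blotted to nitrocellulose, probed for Hsp70 (1:2500) and β-actin. HRP secondary, ECL detection, densitometry; triplicate experiments.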

[6] = Cytotoxicity against human SKBR3 cells assessed as cell viability at 100 uM after 72 hrs by CellTiter-Glo assay; type: cell-based; conditions: sk-br-3, 72 h
How it was run: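 SKBr3 cells were grown in McCoy's 5A with 10% FBS and Pen/Strep at 37 °C. They were exposed 72 h to vehicle or compound in quadruplicate wells. Viability was read by CellTiter-Glo luminescence (ATP content), with mean ± error, n = 4.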

[7] = target: MAP kinase-interacting serine/threonine-protein kinase 2 (Homo sapiens) (UniProt Q9HBH9); assay: Inhibition of human MKNK2 at 10 uM after 1 hr by qPCR analysis relative to control
Chain of MAP kinase-interacting serine/threonine-protein kinase 2 (Homo sapiens) (Q9HBH9 whole entry, looked up): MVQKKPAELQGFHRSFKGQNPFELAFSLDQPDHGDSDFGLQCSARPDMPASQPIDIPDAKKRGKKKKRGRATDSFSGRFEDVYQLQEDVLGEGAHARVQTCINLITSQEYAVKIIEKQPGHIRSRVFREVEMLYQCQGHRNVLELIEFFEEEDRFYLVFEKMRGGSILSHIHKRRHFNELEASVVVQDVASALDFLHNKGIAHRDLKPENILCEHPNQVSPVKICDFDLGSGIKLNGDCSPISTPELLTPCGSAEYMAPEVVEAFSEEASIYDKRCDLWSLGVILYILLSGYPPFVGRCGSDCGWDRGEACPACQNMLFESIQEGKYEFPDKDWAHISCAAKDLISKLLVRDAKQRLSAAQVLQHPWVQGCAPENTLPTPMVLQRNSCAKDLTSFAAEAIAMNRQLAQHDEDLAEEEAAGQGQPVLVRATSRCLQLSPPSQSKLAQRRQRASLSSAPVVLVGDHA
How it was run: (§1)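 Compound tested at 10 μM in a scanEDGE 97 active-site competition binding panel. Incubation was 1 h at room temperature, then washing and elution with non-biotinylated ligand. Bead-bound kinase was quantified by qPCR; values are % inhibition.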

[8] = target: Rho-associated protein kinase 2 (Homo sapiens) (UniProt O75116); assay: Inhibition of human ROCK2 at 10 uM after 1 hr by qPCR analysis relative to control
Chain of Rho-associated protein kinase 2 (Homo sapiens) (O75116 whole entry, looked up): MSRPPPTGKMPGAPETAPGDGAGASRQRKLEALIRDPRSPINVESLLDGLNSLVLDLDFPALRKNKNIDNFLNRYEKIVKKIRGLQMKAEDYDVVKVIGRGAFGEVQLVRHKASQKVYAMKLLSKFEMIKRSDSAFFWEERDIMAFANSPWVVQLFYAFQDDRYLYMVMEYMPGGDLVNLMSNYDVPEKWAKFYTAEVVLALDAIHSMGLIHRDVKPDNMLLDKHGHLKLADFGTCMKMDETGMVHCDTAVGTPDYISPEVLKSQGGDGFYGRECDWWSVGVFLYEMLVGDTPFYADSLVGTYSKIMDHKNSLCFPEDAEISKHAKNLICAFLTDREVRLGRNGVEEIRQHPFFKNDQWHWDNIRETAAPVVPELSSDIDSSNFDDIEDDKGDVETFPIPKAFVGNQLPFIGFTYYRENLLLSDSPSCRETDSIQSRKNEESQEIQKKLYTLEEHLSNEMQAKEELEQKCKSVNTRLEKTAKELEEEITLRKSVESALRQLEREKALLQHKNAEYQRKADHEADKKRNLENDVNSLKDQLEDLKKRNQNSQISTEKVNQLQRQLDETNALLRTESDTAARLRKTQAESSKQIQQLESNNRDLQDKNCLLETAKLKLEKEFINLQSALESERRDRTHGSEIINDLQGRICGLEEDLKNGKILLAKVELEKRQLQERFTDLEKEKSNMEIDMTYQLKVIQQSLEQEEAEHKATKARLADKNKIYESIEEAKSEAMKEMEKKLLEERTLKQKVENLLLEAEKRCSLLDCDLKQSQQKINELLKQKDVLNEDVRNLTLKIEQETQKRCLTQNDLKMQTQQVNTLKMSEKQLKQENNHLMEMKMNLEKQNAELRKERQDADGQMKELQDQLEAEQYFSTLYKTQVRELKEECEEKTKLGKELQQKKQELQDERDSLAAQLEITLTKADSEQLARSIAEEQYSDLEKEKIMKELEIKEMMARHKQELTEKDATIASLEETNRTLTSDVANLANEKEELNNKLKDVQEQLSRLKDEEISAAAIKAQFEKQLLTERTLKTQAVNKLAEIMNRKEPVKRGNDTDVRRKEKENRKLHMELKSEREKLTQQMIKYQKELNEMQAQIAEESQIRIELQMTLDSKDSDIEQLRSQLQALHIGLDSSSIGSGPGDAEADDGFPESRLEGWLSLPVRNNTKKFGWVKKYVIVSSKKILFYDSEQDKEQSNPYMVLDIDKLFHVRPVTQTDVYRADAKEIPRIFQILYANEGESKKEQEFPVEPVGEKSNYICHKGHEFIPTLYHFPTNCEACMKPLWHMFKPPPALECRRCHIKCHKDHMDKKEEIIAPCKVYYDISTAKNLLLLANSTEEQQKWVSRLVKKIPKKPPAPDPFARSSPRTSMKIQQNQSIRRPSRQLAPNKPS
How it was run: as §1

[9] = species: Homo sapiens; assay: Selectivity ratio of IC50 for recombinant Grp94 (unknown origin) to IC50 for recombinant Hsp90alpha (unknown origin)

Chain of Endoplasmin (P41148 whole entry): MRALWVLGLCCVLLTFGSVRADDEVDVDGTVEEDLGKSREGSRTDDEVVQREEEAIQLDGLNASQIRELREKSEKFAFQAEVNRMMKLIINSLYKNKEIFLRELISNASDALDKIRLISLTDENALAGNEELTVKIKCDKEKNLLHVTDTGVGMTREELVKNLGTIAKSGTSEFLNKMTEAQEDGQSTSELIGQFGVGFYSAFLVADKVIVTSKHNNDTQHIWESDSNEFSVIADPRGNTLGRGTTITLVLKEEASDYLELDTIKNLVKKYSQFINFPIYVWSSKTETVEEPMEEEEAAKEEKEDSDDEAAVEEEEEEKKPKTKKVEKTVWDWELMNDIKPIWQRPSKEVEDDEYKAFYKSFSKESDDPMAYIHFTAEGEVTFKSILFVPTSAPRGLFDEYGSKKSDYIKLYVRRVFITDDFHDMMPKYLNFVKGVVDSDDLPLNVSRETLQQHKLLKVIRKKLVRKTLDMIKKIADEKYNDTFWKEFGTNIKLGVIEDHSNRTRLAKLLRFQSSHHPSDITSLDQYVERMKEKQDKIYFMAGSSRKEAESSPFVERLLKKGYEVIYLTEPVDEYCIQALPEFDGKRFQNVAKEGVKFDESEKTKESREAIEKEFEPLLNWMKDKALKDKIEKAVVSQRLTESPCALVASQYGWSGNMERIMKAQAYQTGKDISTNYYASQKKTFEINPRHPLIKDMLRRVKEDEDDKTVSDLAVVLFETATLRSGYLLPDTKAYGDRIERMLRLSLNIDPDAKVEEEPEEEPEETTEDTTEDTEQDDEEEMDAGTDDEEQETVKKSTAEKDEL
Chain of Heat shock protein HSP 90-beta (P08238 whole entry): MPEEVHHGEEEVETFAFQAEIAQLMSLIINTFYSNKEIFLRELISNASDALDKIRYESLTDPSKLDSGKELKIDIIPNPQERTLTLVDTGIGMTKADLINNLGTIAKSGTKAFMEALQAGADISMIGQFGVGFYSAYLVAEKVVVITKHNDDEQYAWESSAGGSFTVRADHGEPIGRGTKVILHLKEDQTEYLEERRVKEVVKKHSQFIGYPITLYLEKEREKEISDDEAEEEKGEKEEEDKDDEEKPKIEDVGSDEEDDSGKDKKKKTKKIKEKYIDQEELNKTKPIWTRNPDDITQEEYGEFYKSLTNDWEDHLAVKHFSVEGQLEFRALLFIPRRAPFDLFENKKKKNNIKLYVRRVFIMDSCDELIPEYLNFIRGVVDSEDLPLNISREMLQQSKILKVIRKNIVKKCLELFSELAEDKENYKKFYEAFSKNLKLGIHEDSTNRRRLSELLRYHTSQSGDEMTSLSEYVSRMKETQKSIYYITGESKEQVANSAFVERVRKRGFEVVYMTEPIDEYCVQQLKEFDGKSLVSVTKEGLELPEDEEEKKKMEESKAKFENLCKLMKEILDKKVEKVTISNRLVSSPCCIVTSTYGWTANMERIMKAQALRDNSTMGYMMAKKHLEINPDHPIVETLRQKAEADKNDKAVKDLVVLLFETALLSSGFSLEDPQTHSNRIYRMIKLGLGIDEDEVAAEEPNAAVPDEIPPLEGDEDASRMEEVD

Row | SMILES | IC50 [2] | IC50 [4] | also measured
1 | C#CCCCn1c(Sc2ccc(Cl)c(Cl)c2Cl)nc2c(N)ncnc21 | 0.43 µM | 16 µM | IC50 [1]: 39.5 µM; IC50 [3]: 3.6 µM
2 | COC(=O)c1c(O)cc(O)c(Cl)c1CCc1nccn1Cc1ccccc1 |  |  | inhibition [5]: Active; Activity [6]: Toxic
3 | Nc1ncnc2c1nc(Sc1cc(Cl)cc(Cl)c1)n2CCC(F)(F)F | 0.56 µM |  | 
4 | C#CCCCn1c(Sc2ccc(OC)cc2OC)nc2c(N)ncnc21 | 34.5 µM | > 50 µM | IC50 [1]: > 50 µM
5 | CC(C)NCCCn1c(Sc2ccc(Cl)cc2Cl)nc2c(N)nccc21 | 3.44 µM | > 50 µM | IC50 [3]: 14.1 µM
6 | Nc1ncnc2c1nc(Sc1cc(Cl)cc(Cl)c1)n2CCCC(F)(F)F | 0.502 µM |  | 
7 | C#CCC(C)n1c(Sc2ccc(Cl)cc2Cl)nc2c(N)ncnc21 (stereo not drawn) | 5 µM | > 50 µM | 
8 | C#CCCCn1c(Sc2ccc(Br)cc2Cl)nc2c(N)ncnc21 | 0.39 µM | > 50 µM | 
9 | C#CCCCn1c(Sc2ccc(Cl)cc2Cl)nc2c(N)ncnc21 | 0.12 µM |  | inhibition [7]: 34%; inhibition [8]: 32%
10 | C#CCCCn1c(Sc2cc(Cl)cc(Br)c2)nc2c(N)ncnc21 | 0.24 µM | > 100 µM | IC50 [1]: > 100 µM
11 | Nc1ncnc2c1nc(Sc1cc(Cl)cc(Cl)c1)n2CCCCCC(F)(F)F | 1.65 µM | > 50 µM | 
12 | C#CCC(C)n1c(Sc2cc(Cl)cc(Cl)c2)nc2c(N)ncnc21 (stereo not drawn) | 5.8 µM | > 50 µM | 
13 | CC(C)NCCCn1c(Sc2cc3c(cc2I)OCO3)nc2c(N)nccc21 | 0.101 µM | 0.028 µM | Ratio IC50 [9]: 4
14 | C#CCCCn1c(Sc2cc(Br)cc(Br)c2)nc2c(N)ncnc21 | 0.29 µM | > 50 µM | 
15 | C#CCCCn1c(Sc2ccccc2OC)nc2c(N)ncnc21 | 6.2 µM | > 100 µM | IC50 [1]: > 100 µM
16 | C#CCCCn1c(Sc2cc(Cl)ccc2Cl)nc2c(N)ncnc21 | 0.53 µM |  | 
17 | C#CCCCn1c(Sc2ccccc2OC(F)(F)F)nc2c(N)ncnc21 | 1.4 µM |  | 
18 | C#CCCCn1c(Sc2cc(Cl)cc(Cl)c2)nc2c(N)ncnc21 | 0.26 µM | > 500 µM | IC50 [1]: > 500 µM; IC50 [3]: 83.6 µM
19 | C#CCCCn1c(Sc2ccccc2Cl)nc2c(N)ncnc21 | 0.35 µM |  | 
20 | C#CCCCn1c(Sc2cc(Cl)nc(Cl)c2)nc2c(N)ncnc21 | 1.9 µM | 8.3 µM | IC50 [3]: 9.6 µM
21 | C#CCCCn1c(Sc2cc(C)cc(C)c2)nc2c(N)ncnc21 | 11.5 µM |  | 
22 | CCCCn1c(Sc2cc(Cl)cc(Cl)c2)nc2c(N)ncnc21 |  | > 50 µM | 
23 | C#CCCCn1c(C(=O)c2ccc(Cl)cc2Cl)nc2c(N)ncnc21 | 0.34 µM | > 100 µM | IC50 [3]: 4.98 µM
24 | CCCC(C)n1c(Sc2cc(Cl)cc(Cl)c2)nc2c(N)ncnc21 (stereo not drawn) | 14.3 µM | > 50 µM | 

Row | SMILES | IC50 [2] | IC50 [4] | also measured
25 | C#CCCCCn1c(Sc2cc(Cl)cc(Cl)c2)nc2c(N)ncnc21 | 0.665 µM | > 50 µM | 
26 | C#CCCCn1c(S(=O)(=O)c2ccc(Cl)cc2Cl)nc2c(N)ncnc21 | 4.7 µM |  | 
27 | C#CCCCn1c(Sc2cc(Cl)c(Cl)cc2Cl)nc2c(N)ncnc21 | 0.17 µM |  | 
28 | CC(C)NCCCn1c(Sc2cc(Cl)cc(Cl)c2)nc2c(N)nccc21 | 1.08 µM |  | IC50 [3]: 7.2 µM
29 | Nc1ncnc2c1nc(Sc1cc(Cl)cc(Cl)c1)n2CCc1ccccc1 | > 2.5 µM | > 50 µM | 
30 | C#CCC(CC)n1c(Sc2ccc(Cl)cc2Cl)nc2c(N)ncnc21 (stereo not drawn) | 0.92 µM | > 50 µM | IC50 [3]: > 50 µM
31 | CCCC(C)n1c(Sc2ccc(Cl)cc2Cl)nc2c(N)ncnc21 (stereo not drawn) | 2.48 µM | > 100 µM | IC50 [3]: > 50 µM
32 | CC(C)NCCCn1c(Sc2cc3c(cc2N(C)C)OCO3)nc2c(N)ncnc21 | 0.265 µM | 0.1 µM | 
33 | C#CCCCn1c(Sc2c(C)cc(C)cc2C)nc2c(N)ncnc21 | 2.1 µM | > 500 µM | IC50 [1]: > 500 µM
34 | C#CCCCn1c(Sc2ccc(OC)cc2)nc2c(N)ncnc21 | 1.13 µM |  | 
35 | Nc1ncnc2c1nc(Sc1cc(Cl)cc(Cl)c1)n2CCCCC(F)(F)F | 2.74 µM |  | 
36 | C#CCCCn1c(Cc2ccc(Cl)cc2Cl)nc2c(N)ncnc21 | 0.7 µM | > 100 µM | 
37 | C#CCCn1c(Sc2ccc(Cl)cc2Cl)nc2c(N)ncnc21 | 0.39 µM | > 50 µM | IC50 [3]: 7.23 µM
38 | Cc1ccc(Sc2nc3c(N)ncn(CCCNC(C)C)c-3n2)c(C)c1 | > 25 µM |  | 
39 | CC#CCn1c(Sc2cc(Cl)cc(Cl)c2)nc2c(N)ncnc21 | 5.1 µM |  | 
40 | C#CCCCn1c(Sc2cc(C(F)(F)F)ccc2Cl)nc2c(N)ncnc21 | 0.5 µM | > 100 µM | IC50 [1]: > 100 µM
41 | Nc1ncnc2c1nc(Sc1cc(Cl)cc(Cl)c1)n2Cc1ccccc1 | > 5 µM | > 50 µM | 
42 | C#CCC(CC)n1c(Sc2cc(Cl)cc(Cl)c2)nc2c(N)ncnc21 (stereo not drawn) | > 5 µM | > 100 µM | 
43 | C#CCCn1c(Sc2cc(Cl)cc(Cl)c2)nc2c(N)ncnc21 | 0.287 µM | > 50 µM | 
44 | C#CCCCn1c(Sc2ccc(Cl)cc2)nc2c(N)ncnc21 | 1.5 µM |  | 
45 | C#CCCCn1c(Oc2ccc(Cl)cc2Cl)nc2c(N)ncnc21 | 0.5 µM | > 100 µM | 
46 | C#CCCCn1c(Sc2ccccc2CO)nc2c(N)ncnc21 | 29.4 µM |  | 
47 | C#CCCCn1c(Sc2ccc(Cl)c(Cl)c2)nc2c(N)ncnc21 | 0.695 µM | 1.96 µM | 
48 | C#CCCCn1c([S+]([O-])c2ccc(Cl)cc2Cl)nc2c(N)ncnc21 (stereo not drawn) | 5.4 µM | 24.9 µM | 

— ChEMBL document CHEMBL3425404, “Structure-activity relationship in a purine-scaffold compound series with selectivity for the endoplasmic reticulum Hsp90 paralog Grp94” (J Med Chem, 2015)
